# “And” between values parts separate entries of the source, which are not always exact repeats. Equal values may be shown once.
# Legend:
# [1] = Prior population PK model of peficitinib in healthy volunteers; format: in vivo; conditions: human, plasma, oral, 150 mg
# Outline: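 Healthy-volunteer plasma levels from five clinical pharmacology studies, excluding renal/hepatic-impairment subjects. Validated LC–MS/MS (LLOQ 0.25 ng/mL), BLQ values unused. NONMEM, FOCE with interaction. 2-compartment model, five absorption schemes compared, exponential IIV, proportional residual. Covariates tested on CL: age, weight, MDRD eGFR, liver enzymes, bilirubin. Selection stepwise (forward .01, backward .001). Assessed by goodness-of-fit plots and visual predictive check.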
# [2] = Population PK model of peficitinib in RA patients; format: in vivo, human
# Outline: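 RA patients' plasma levels measured by validated LC–MS/MS (LLOQ 0.25 ng/mL) from trough and post-dose samples. BLQ values, samples >48 h after dosing (or <19 h in RAJ1), and outliers (>mean+3×SD of log trough per arm) were excluded. NONMEM, FOCE with interaction, healthy-volunteer model as prior (NWPRI penalty). 2-compartment model, exponential IIV, proportional residual. Stepwise covariate selection, power function centred on mean. 1000 bootstrap runs.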
# [3] = cited from earlier work
# [4] = RA patient model, 1000 bootstrap runs
# [5] = RA patient model, √(exp(ω^2)-1) × 100
smiles,measurement,setting,value
NC(=O)c1cnc2[nH]ccc2c1N[C@@H]1[C@@H]2CC3C[C@H]1C[C@@](O)(C3)C2 [peficitinib],clearance,[1],1390 mL/min
same,"ALAG, absorption lag time (estimate)",[2]; RA patient model,0.132 h
same,"D, duration of zero-order absorption (estimate)",[2]; RA patient model,1.37 h
same,"Ka, first-order absorption rate constant (estimate)",[2]; RA patient model,5.83 L/h
same,"Vc, apparent distribution volume of the central compartment (estimate)",[2]; RA patient model,280 L
same,"Vp, apparent distribution volume of the peripheral compartment (estimate)",[2]; RA patient model,122 L
same,"CL, apparent total systemic clearance (estimate)","[2]; RA patient model, population estimate, oral",91.7 L/h
same,"ALAG, bootstrap median",[2]; [4],0.132 h
same,"D, bootstrap median",[2]; [4],1.36 h
same,"Ka, bootstrap median",[2]; [4],5.82 L/h
same,"Q, bootstrap median",[2]; [4],10.2 L/h
same,"Vc, bootstrap median",[2]; [4],279 L
same,"Vp, bootstrap median",[2]; [4],122 L
same,"Covariate eGFR on CL (exponent of power function, estimate)","[2]; RA patient model, eGFR centred at 91.5 mL/min/1.73m^2",0.213
same,"Covariate LYM (lymphocyte count) on CL (exponent of power function, estimate)","[2]; RA patient model, lymphocyte count centred at 1550 10^6/L",−0.104
same,Interindividual variability of CL,[2]; [5],25.7%
same,Interindividual variability of Vc,[2]; [5],39.2%
same,clearance,"[2]; human, plasma, oral",1530 mL/min
same,Model predicted mean change in CL from population mean CL,[2]; patients with observed maximum eGFR of 188 mL/min/1.73m^2,16.7%
same,Model predicted mean change in CL from population mean CL,[2]; patients with observed maximum lymphocyte count of 4600 10^6/L,−10.7%
same,Model predicted mean change in CL from population mean CL,[2]; patients with observed minimum eGFR of 36.4 mL/min/1.73m^2,−17.8%
same,Model predicted mean change in CL from population mean CL,[2]; patients with observed minimum lymphocyte count of 500 10^6/L,12.3%
same,Exposure in healthy Japanese compared with Caucasian,[3],greater
same,Mean exposure in subjects with moderate hepatic impairment,[3],increases
same,Mean AUCinf,"[3]; healthy subjects, single dose 450 mg",4660 ng·h/mL
same,Tolerability,"[3]; healthy subjects, single dose up to 450 mg",tolerability was shown
same,Dose proportionality of exposure,"[3]; healthy volunteers, single doses 3–300 mg",dose‐proportional exposure
same,Increase of AUCinf by food intake,[3]; healthy volunteers,27% and 36% and 27–36%
same,Mean terminal half-life (t1/2),[3]; healthy volunteers,2.8 to 12.9 h
same,Time to maximum observed concentration (Tmax),[3]; healthy volunteers,1.0 to 1.8 h
same,"Urinary excretion of peficitinib, share of the oral dose",[3]; healthy volunteers,9–15%
same,Exposure in subjects with versus without renal impairment,"[3]; single, oral 150 mg dose",comparable

# Reference: PMC8056739 (British Journal of Clinical Pharmacology, 2020)
